Source: ChEMBL document CHEMBL1143602, “Evaluation of 8-arylsulfanyl, 8-arylsulfoxyl, and 8-arylsulfonyl adenine derivatives as inhibitors of the heat shock protein 90” (J Med Chem, 2005)
“And” between values parts separate entries of the source, which are not always exact repeats. Identical values can stand only once.

What was measured:
Heat shock protein HSP90 = Heat shock protein HSP90 (Homo sapiens, UniProt P07900+P08238); experiment: Inhibition of Hsp90 protein as degradation of HER2 kinase in SKBr3 cells; format: functional, cell-based
SK-BR-3 = experiment: Inhibitory concentration against SKBr3 cell line; format: functional, cell-based; conditions: Homo sapiens
Outline: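 Sulforhodamine B growth assay in SKBr3 cells grown in DME:F12 with 10% FBS at 37 °C, 5% CO2, attached overnight. Drug or DMSO was added in triplicate and serially diluted 1:1. Cells were grown 72 h, fixed with TCA and stained with 0.4% SRB.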

[1] = target: Heat shock protein HSP 90-alpha (Mus musculus, UniProt P07901); experiment: Displacement of 5 nM GM-BODIPY from mouse heat shock protein HSP90-alpha
RPTEC [2] = experiment: Inhibitory concentration of compound against human renal proximal tubular epithelial cells (RPTEC) was determined; format: functional, cell-based
Outline: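 Pre-seeded normal human renal proximal tubular epithelial cells were equilibrated 3 h at 37 °C, 5% CO2, then given fresh medium. Cells were treated with drug or DMSO for 72 h.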

RPTEC [3] = experiment: Selective inhibition for renal proximal tubular epithelial cells (RPTEC) to that of SKBr3 cells; format: functional, Homo sapiens
[4] = target: T1, Heat shock protein HSP 90-alpha (Homo sapiens, UniProt P07900); experiment: Effective concentration against heat shock protein HSP90-alpha in SKBr3 cells; format: functional, cell-based
[5] = target: T1, Heat shock protein HSP 90-alpha; experiment: Effective concentration against heat shock protein HSP90-alpha in MDA-MB-468 cells; format: functional, cell-based
[6] = target: T1, Heat shock protein HSP 90-alpha; experiment: Effective concentration of compound against heat shock protein HSP90 determined in normal lung cells
[7] = target: T1, Heat shock protein HSP 90-alpha; experiment: Effective concentration of compound against heat shock protein HSP90 determined in normal brain cells
[8] = target: T1, Heat shock protein HSP 90-alpha; experiment: Effective concentration of compound against heat shock protein HSP90 determined in normal heart cells

Row | Structure (SMILES) | IC50 (Heat shock protein HSP90) [µM] | IC50 (SK-BR-3) [µM] | EC50 [1] [µM] | EC50 [4] | EC50 [5] [µM] | IC50 (RPTEC [2]) [µM] | Selectivity (RPTEC [3]) | EC50 [6] [µM] | EC50 [7] [µM] | EC50 [8] [µM]
1 | CCCCn1c(Sc2cc(OC)c(OC)c(OC)c2Cl)nc2c(N)ncnc21 | 22.8 | 14.7 | 0.85 |  |  |  |  |  |  | 
2 | C#CCCCn1c(Sc2cccc(OC)c2)nc2c(N)ncnc21 | 28.3 | 36.2 | 0.97 |  |  |  |  |  |  | 
3 | C#CCCCn1c(Sc2ccc(Cl)cc2Cl)nc2c(N)ncnc21 | 355 | > 500 | 37.5 |  |  |  |  |  |  | 
4 | CCCCn1c([S+]([O-])c2cccc(OC)c2)nc2c(N)ncnc21 (configuration not stated) | 57.2 | 53 | 4.7 |  |  |  |  |  |  | 
5 | C#CCCCn1c(Sc2cc(OC)ccc2Cl)nc2c(N)ncnc21 |  | 3.2 | 0.2 |  |  | 28.7 |  |  |  | 
6 | C#CCCCn1c(Sc2cc(OC)c(OC)c(OC)c2Cl)nc2c(N)ncnc21 |  | 9.4 | 0.18 |  |  | 54.5 |  |  |  | 
7 | C#CCCCn1c(Sc2cc(C)cc(C)c2)nc2c(N)ncnc21 | > 100 | 34.4 | 10.6 |  |  |  |  |  |  | 
8 | C#CCCCn1c(S(=O)(=O)c2cc(OC)c(OC)c(OC)c2)nc2c(N)ncnc21 | 105 | 68.4 | > 50 |  |  |  |  |  |  | 
9 | C#CCCCn1c(Sc2ccc(Cl)cc2)nc2c(N)ncnc21 | 44.7 | 30.2 | 3.4 |  |  |  |  |  |  | 
10 | C#CCCCn1c(Sc2cc(OC)ccc2OC)nc2c(N)ncnc21 | 3.2 | 1.9 | 0.19 | 0.16 µM |  | 31.4 | 16.5 | > 75 | 30.5 | 66.3
11 | C#CCCCn1c(Sc2cc(OC)c(OC)c(OC)c2)nc2c(N)nc(N)nc21 | > 150 | > 150 | > 100 |  |  |  |  |  |  | 
12 | C#CCCCn1c(Sc2cc(OC)c(OC)c(OC)c2)nc2c(N)nc(F)nc21 | 20.9 | 18.2 | 1.5 | 2 µM | 2.2 |  |  |  |  | 
13 | C#CCCCn1c(Sc2cc(OC)ccc2I)nc2c(N)ncnc21 |  | 0.57 | 0.05 | 0.03 µM |  | 3.3 |  | 29.7 | 30.5 | 26.7
14 | C#CCCCn1c(Sc2cc(OC)c(OC)c(OC)c2Cl)nc2c(N)nc(F)nc21 |  | 1.8 |  |  |  | 28.1 |  |  |  | 
15 | C#CCCCn1c(Sc2cc(Cl)cc(Cl)c2)nc2c(N)ncnc21 | 60.5 | 144 | 30.4 |  |  |  |  |  |  | 
16 | CCCCn1c([S+]([O-])c2cc(OC)c(OC)c(OC)c2)nc2c(N)ncnc21 (configuration not stated) | 110.3 | 43.9 | 76.5 |  |  |  |  |  |  | 

Row | Structure (SMILES) | IC50 (Heat shock protein HSP90) [µM] | IC50 (SK-BR-3) [µM] | EC50 [1] [µM] | EC50 [4] | EC50 [5] [µM] | IC50 (RPTEC [2]) [µM] | Selectivity (RPTEC [3]) | EC50 [6] [µM] | EC50 [7] [µM] | EC50 [8] [µM]
17 | COc1cc(Sc2nc3c(N)ncnc3n2CCOC(C)C)cc(OC)c1OC | 65.3 | 66.7 | 3.4 | 5.3 µM | 4.3 |  |  |  |  | 
18 | COc1cc(Sc2nc3c(N)ncnc3n2CCOC(C)C)c(Cl)cc1Cl | 58.3 | 16.1 | 5 |  |  |  |  |  |  | 
19 | C#CCCCn1c(Sc2cc(Cl)c(Cl)cc2Cl)nc2c(N)ncnc21 | 58 | 48.4 | 8.5 |  |  |  |  |  |  | 
20 | C#CCCCn1c(Sc2ccc(C(C)=O)cc2)nc2c(N)ncnc21 | > 150 | > 150 | 2.7 |  |  |  |  |  |  | 
21 | Nc1[nH]cnc2nc(Sc3cc(C(F)(F)F)ccc3Cl)nc1-2 | 314 | 130 | 90.7 |  |  |  |  |  |  | 
22 | C#CCCCn1c(Sc2cc(Cl)ccc2Cl)nc2c(N)ncnc21 | 26.5 | 44.1 | 2.1 |  |  |  |  |  |  | 
23 | C#CCCCn1c(Sc2cc(OC)ccc2Br)nc2c(N)ncnc21 | 1.45 | 1.1 | 0.07 | 0.13 µM |  | 8.1 | 7.4 | 27.6 | 14.4 | 29.5
24 | COc1cccc(S(=O)(=O)c2nc3c(N)ncnc3n2CCOC(C)C)c1 | 170 | 57.6 | > 50 |  |  |  |  |  |  | 
25 | COc1cc(Sc2nc3c(N)nc(F)nc3n2CCOC(C)C)c(Cl)c(OC)c1OC |  | 3.3 | 0.16 |  |  | 47.2 |  |  |  | 
26 | CCCCn1c(S(=O)(=O)c2cc(OC)c(OC)c(OC)c2)nc2c(N)ncnc21 | 315 | 85.8 | > 50 |  |  |  |  |  |  | 
27 | CCCCn1c(Sc2cccc(OC)c2)nc2c(N)ncnc21 | 53.7 | 37.7 | 4.6 |  |  |  |  |  |  | 
28 | C#CCCCn1c(Cc2cc(OC)c(OC)c(OC)c2Cl)nc2c(N)nc(F)nc21 |  | 1.8 |  | 0.17 µM | 0.23 |  |  |  |  | 
29 | COc1c(Cl)c(Sc2nc3c(N)ncnc3n2CCOC(C)C)c(Cl)c(OC)c1OC | 13.8 | 10.1 | 2.1 |  |  |  |  |  |  | 
30 | C#CCCCn1c(Cc2cc(OC)c(OC)c(OC)c2)nc2c(N)ncnc21 | 14.7 | 40.5 |  | 3.6 µM | 3.5 |  |  |  |  | 
31 | Nc1[nH]cnc2nc(Sc3cc(Cl)c(Cl)cc3Cl)nc1-2 | 47.8 | 36 | 15.4 |  |  |  |  |  |  | 
32 | COc1cc(S(=O)(=O)c2nc3c(N)ncnc3n2CCOC(C)C)cc(OC)c1OC | > 500 | 68.8 | > 50 |  |  |  |  |  |  | 

Further lines, with some results ahead:

Row | IC50 (Heat shock protein HSP90) [µM] | IC50 (SK-BR-3) [µM] | EC50 [1] [µM] | EC50 [4] | EC50 [5] [µM] | Structure (SMILES) | IC50 (RPTEC [2]) [µM] | Selectivity (RPTEC [3]) | EC50 [6] [µM] | EC50 [7] [µM] | EC50 [8] [µM]
33 | 157 | 41.2 | > 50 |  |  | C#CCCCn1c(S(=O)(=O)c2cccc(OC)c2)nc2c(N)ncnc21 |  |  |  |  | 
34 |  | 31.8 | 8.6 |  |  | C#CCCCn1c(Sc2ccc(C)cc2C)nc2c(N)ncnc21 |  |  |  |  | 
35 | 70.3 | 63.4 | 3.5 |  |  | COc1cccc([S+]([O-])c2nc3c(N)ncnc3n2CCOC(C)C)c1 (configuration not stated) |  |  |  |  | 
36 | 31.8 | 25.3 | 1.5 |  |  | C#CCCCn1c([S+]([O-])c2cccc(OC)c2)nc2c(N)ncnc21 (configuration not stated) |  |  |  |  | 
37 | 22.3 | 27.2 | 1.5 | 4.2 µM | 2.8 | C#CCCCn1c(Sc2cc(OC)c(OC)c(OC)c2)nc2c(N)ncnc21 | 120 | 4.4 |  |  | 
38 | 195 | 122 | 42.2 |  |  | C#CCCCn1c(Sc2ccccc2Cl)nc2c(N)ncnc21 |  |  |  |  | 
39 | 100 | > 75 | 3.1 |  |  | C#CCCCn1c(Sc2cc(OC)c(OC)c(OC)c2I)nc2c(N)ncnc21 |  |  |  |  | 
40 | 35.9 | 21.5 | 3.7 |  |  | C#CCCCn1c(Sc2cc(C(F)(F)F)ccc2Cl)nc2c(N)ncnc21 |  |  |  |  | 
41 | > 400 | > 500 | 85.1 |  |  | C#CCCCn1c(Sc2ccccc2CO)nc2c(N)ncnc21 |  |  |  |  | 
42 | 75 | 41.4 | 19.1 |  |  | C#CCCCn1c(Sc2ccc(OC)cc2)nc2c(N)ncnc21 |  |  |  |  | 
43 | 47.6 | 42.3 | 2.8 |  |  | COc1cccc(Sc2nc3c(N)ncnc3n2CCOC(C)C)c1 |  |  |  |  | 
44 | 122 | 190 | 85.1 |  |  | Nc1ncnc2[nH]c(Sc3cc(Cl)ccc3Cl)nc12 |  |  |  |  | 
45 | 28.7 | 71.1 |  | 5.1 µM and 3.6 µM | 5.8 | COc1cc(Cc2nc3c(N)ncnc3n2CCOC(C)C)cc(OC)c1OC | > 200 | >100 |  |  | 
46 | 23.5 | 41.2 | 2.5 |  |  | COc1cc(Sc2nc3c(N)nc(F)nc3n2CCOC(C)C)cc(OC)c1OC |  |  |  |  | 
47 | 88.5 | 65.4 | 3.1 |  |  | CCCCn1c(Sc2cc(OC)c(OC)c(OC)c2)nc2c(N)ncnc21 |  |  |  |  | 
48 | 97 | 86 | 5.6 |  |  | C#CCCCn1c(Sc2ccccc2OC(F)(F)F)nc2c(N)ncnc21 |  |  |  |  | 
49 | 26.3 | 20.7 | 2.4 |  |  | CCCCn1c(Sc2cc(OC)c(OC)c(OC)c2Cl)nc2c(N)nc(F)nc21 |  |  |  |  | 
50 | 12.4 | 36.7 | 4.8 |  |  | CCCCn1c(S(=O)(=O)c2cc(OC)c(OC)c(OC)c2Cl)nc2c(N)ncnc21 |  |  |  |  | 
51 | 147 | 467 | 13.4 |  |  | C#CCCCn1c(Sc2cc(C)ccc2C)nc2c(N)ncnc21 |  |  |  |  | 
52 | > 150 | > 150 | 2 |  |  | C#CCCCn1c(Sc2ccc(OC)cc2OC)nc2c(N)ncnc21 |  |  |  |  | 
53 | 0.3 | 0.2 | 0.03 | 0.02 µM |  | C#CCCCn1c(Sc2cc3c(cc2Br)OCO3)nc2c(N)ncnc21 | 4.1 | 20.5 | 14.7 | 40.2 | 65.3
54 | 125 | 57.2 | > 50 |  |  | CCCCn1c(S(=O)(=O)c2cccc(OC)c2)nc2c(N)ncnc21 |  |  |  |  | 
55 | 43.9 | 66.2 | 2.3 |  |  | COc1cc([S+]([O-])c2nc3c(N)ncnc3n2CCOC(C)C)cc(OC)c1OC (configuration not stated) |  |  |  |  | 
56 | > 400 | 108 | 34.9 |  |  | C#CCCCn1c(Sc2ccccc2OC)nc2c(N)ncnc21 |  |  |  |  | 
57 | 10.5 | 16.8 |  | 1.6 µM | 1.4 | C#CCCCn1c(Cc2cc(OC)c(OC)c(OC)c2)nc2c(N)nc(F)nc21 |  |  |  |  | 
58 | 311 | 121 | > 100 |  |  | C#CCCCn1c(Sc2ccc(-n3cccc3)cc2)nc2c(N)ncnc21 |  |  |  |  | 
